This is one part of a sample in which hits are shown more often than they occur.
Yeast growth inh – reduces growth of yeast BB579 in restrictive medium | S. cerevisiae BB579 growth, OD615, 48 h | inhibition, % at 10 µM | 140,000 compounds, 0.51% hits | AID 804;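 active means inhibition above a set limit, 3 SD over the mean compound inhibition, cut at about 44% in these data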
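Test system: DeaD yeast strain BB579 / Buffer or medium: restrictive glucose-based CSMM-D medium / Doses: single 10 µM dose / Schedule: 4 h cell preincubation, 48 h compound exposure, 30 °C humidified / Technique: culture absorbance at 615 nm / Controls: amphotericin B positive control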
PostGolgi yeast – growth inhibition of a yeast mutant, post-Golgi transport screen; inhibition, % at 10 µM; 98,000 compounds, 0.9% hits; post-Golgi transport phenotypic cell assay;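 further: yeast cells grown in 1536-well plates; yeast grown about 18 h at 30C before absorbance read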
PostGolgi ctrl – yeast control strain growth, post-Golgi counter-screen | inhibition, % at 10 µM | 98,000 compounds, 5% hits | efflux-deficient yeast background strain, growth absorbance A615, 16 h
Yeast life ext – yeast lifespan extension | AID 775 | 130,000 compounds, 0.68% hits | inhibition of the nicotinamide effect, % at 10 µM | S. cerevisiae growth with nicotinamide, OD615; deaD strain in restrictive glucose medium;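 active means inhibition above a set limit, placed 3 SD over the median of all compounds, cut at about 26% in these data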;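 further: 0% = nicotinamide-treated wells and 100% = cells grown without nicotinamide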
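Assay system: engineered S. cerevisiae DeaD replicative-lifespan strain, galactose-grown log-phase cells; Buffer or medium: CSMM-D glucose medium, restrictive; Probe or stimulus: nicotinamide 1.5 mM; Compound: single dose 10 µM compound, 0.25% DMSO; Schedule: 4 h preincubation then 48 h treatment at 30 °C; Technique: OD615 measurement.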
Active calls of the source: *; . = not tested or not shown. Unless noted, no stated cut-off is given here; in the data, active means inhibition above about 30%; inactive means the rest.

SMILES	Yeast growth inh	PostGolgi yeast	PostGolgi ctrl	Yeast life ext
c1ccc(N(c2ccccc2)c2nc(-n3ccnc3)nc(-n3ccnc3)n2)cc1	91.8*	100.2*	104.0*	-11.6
COc1ccc(Cl)cc1S(=O)(=O)N1CCN(c2ccc(F)cc2)CC1	-28.5	-8.5	23.1	-12.9
Clc1ccc(Cn2ncc3c(N4CCOCC4)ncnc32)cc1	2.9	-1.0	5.8	-2.7
CCN(Cc1cc2ccc(C)cc2[nH]c1=O)C(=O)c1ccncc1	-47.5	-11.6	44.1*	-15.3
CCc1c(C)c(C#N)c2nc3ccccc3n2c1NCc1ccco1	-9.3	0.2	21.1	1.3
CCCN(Cc1cc2ccc(C)cc2[nH]c1=O)C(=O)c1cccnc1	-41.4	7.1	8.8	-8.4
Cc1cc(C)c2nc(N3CCCC(C(=O)N4CCN(c5ncccn5)CC4)C3)sc2c1 (centres undefined)	26.5	-1.6	66.6*	-11.4
CC12CN3CC(C)(CN(C1)C3c1ccc(Br)cc1O)C2 (centres undefined)	-43.8	-8.0	13.0	32.6*
COc1ccccc1C(=O)Nc1ccc(S(=O)(=O)N2CCc3ccccc32)cc1	-30.7	3.8	34.1*	-5.4
Cc1scc(C(=O)Nn2cnnc2)c1-c1ccccc1	-12.4	-10.4	32.7*	-11.0
COc1cc(-c2nn3c(Cc4ccccc4)nnc3s2)cc(OC)c1OC	-47.3	20.2	42.5*	10.6
COC(=O)c1cc(C(=O)OC)cc(S(=O)(=O)Nc2ccc(Cl)c(N)c2)c1	-34.6	15.4	14.4	-15.4
COc1ccc(-c2noc(C)c2-c2ccc3ccccc3n2)c(O)c1	-35.5	0.9	48.6*	-5.9
CC(=O)OCCCNc1cc(Sc2nc3ccccc3s2)c2nonc2c1[N+](=O)[O-]	-35.6	-1.5	43.0*	21.2
CC1=C(C(=O)OC(C)C)C(c2cncc(-c3ccc(F)cc3)c2)C(C#N)=C(N)O1 (centres undefined)	-29.1	.	.	-2.1
Cc1ccc(-c2csc3nnc(SCC(=O)Nc4nsc(-c5ccccc5)n4)n23)cc1	-58.0	9.5	40.6*	-2.8
N#Cc1ccc(CSc2ncnc3c2cnn3Cc2ccccc2)cc1	-47.3	-1.0	38.6*	-4.6
CCCCC1=C([O-])C2N=CC=CC2=[N+](c2ccccn2)C1=O (centres undefined)	-34.4	.	.	9.5
Cc1cc(NC(=O)CCC(=O)N(CCC(C)C)CC(=O)NCC2CCCO2)no1 (centres undefined)	-52.1	-0.3	38.3*	-5.0
CCCCCCNc1nc(-c2ccc(OC)cc2)c(CCC(=O)O)s1	-34.9	.	.	3.4
O=C(CCn1c(=O)oc2ccccc21)N1CCN(C(c2ccccc2)c2ccccc2)CC1	-47.4	5.2	36.5*	8.1
COc1ccc(/C=N/NC(=O)c2ccoc2C)cc1COc1c(C)cccc1C	-77.3	3.5	53.7*	-16.6
Cc1cn2c(nc(=O)c3cccnc32)s1	-26.8	.	.	17.1
CCOC(=O)/C(=N\Nc1ccccc1Cl)N1CCN(C)CC1	39.7	.	.	-5.6
COc1ccccc1-n1cc(-c2ccc(Cl)cc2)[nH]c1=O	-17.2	.	.	-2.1
SMILES	Yeast growth inh	PostGolgi yeast	PostGolgi ctrl	Yeast life ext
O=C(COc1ccccc1C(=O)c1cnn(-c2ccccc2)c1)Nc1ccccc1	-9.5	.	.	-6.8
N#Cc1cc(C(=O)c2ccccc2O)cn(-c2nccs2)c1=O	-31.9	.	.	16.3
N#Cc1cn(-c2ccccc2)nc1-c1cc2ccccc2oc1=O	-12.6	36.0*	-2.5	-12.7
CCc1ccc2c(c1)/C(=C/C(=O)c1cccs1)C(=O)N2	1.3	76.0*	87.2*	14.6
Fc1ccccc1-c1nc(NCCCN2CCOCC2)c2ccccc2n1	-7.7	.	.	3.0
COc1ccc2nc(SCC(=O)N3CCCCCC3)c(C#N)cc2c1	-33.7	-12.6	32.0*	6.1
O=C(Nc1ccc2c(c1)CCC2)c1cc(S(=O)(=O)N2CCN(c3ccccc3)CC2)ccc1Cl	-23.0	13.1	22.6	-2.2
CC(C)(C)c1ccc(S(=O)(=O)Nc2cccc(C3OCCCO3)c2)cc1	-7.5	.	.	0.1
CCOC(=O)CN1CC23C=CC(O2)C(C(=O)Nc2ccc(F)c(C)c2)C3C1=O (centres undefined)	-28.7	7.0	36.4*	-2.0
O=C(/C(=C/c1ccc(Cl)cc1)c1nc2ccccc2[nH]1)c1cccs1	-25.4	103.7*	101.2*	31.3*
C/C(=N/NC(=O)c1ccoc1C)C12CC3CC(CC(C3)C1)C2	-74.9	7.7	16.3	2.8
Cc1cc(NC(=O)c2cccc(F)c2)ncc1NC(=O)c1ccco1	-9.1	-1.6	2.2	31.1*
COCCn1c(SCc2csc(-c3ccccc3)n2)nc2ccccc21	-39.8	-1.1	30.1*	-6.7
N#Cc1nc(-c2ccccc2F)oc1NCc1cccc2c1OCO2	-14.1	-3.5	34.2*	-18.1
CCOC(=O)c1cnc2ccc(C)cc2c1Sc1ccccc1	18.9	2.7	30.6*	-6.1
COc1ccc(C(=O)N2CCN(c3ccc(C)cc3C)CC2)cc1OC	-0.2	-5.8	26.4	-13.4
CCc1cc2c3c(c1)C(C)CC(C)(C)N3C(=O)C2=O (centres undefined)	-24.8	.	.	27.7*
CCOC(=O)COn1c(=O)c(=O)n(O)c2ccccc21	-63.4	-4.4	6.1	-6.0
COc1ccc(C2SCC(=O)N2c2nnc(C34CC5CC(CC(C5)C3)C4)s2)cc1 (centres undefined)	-24.9	.	.	0.7
C1CCN=C(NC23CC4CC(CC(C4)C2)C3)CC1	-48.7	.	.	4.2
O=C(CSc1nnc(-c2cccnc2)n1Cc1ccccc1)NCc1ccccc1	-51.0	.	.	.
O=C(NCCCNC(=O)c1ccccn1)c1ccccn1	-27.2	-11.0	34.6*	-0.2
CC(C)CC(=O)OCC(=O)Nc1ccccc1Sc1ccccc1	-18.7	.	.	2.8
CC(=O)NC1C(c2nc3ccccc3s2)=C(c2ccccc2)C(=O)N1c1ccc(C)cc1 (centres undefined)	-10.8	64.0*	13.8	-9.9
COC(=O)c1ccc(Cl)c(NC(=O)CN(c2ccccc2)S(=O)(=O)c2ccc(OC)cc2)c1	-13.5	.	.	-2.6
SMILES	Yeast growth inh	PostGolgi yeast	PostGolgi ctrl	Yeast life ext
CCC1(C)Cc2ccccc2-c2nc(NCCO)n(-c3ccc(C)cc3)c(=O)c21 (centres undefined)	-53.3	1.4	35.0*	-3.7
CC1=CCC(C(=O)O)(C(=O)N/N=C/c2cccs2)C(c2ccc(F)cc2)C1 (centres undefined)	-35.3	-5.3	5.4	-0.6
O=C(CNCCC1=CCCCC1)Nc1ccccc1N1CCCCC1	-67.6	1.7	27.0	2.4
O=C1OC(c2ccccc2)=NC12CC2c1ccc(Cl)cc1 (centres undefined)	1.3	.	.	30.1*
COc1cccc(CNn2c(-c3cccc(C)c3)nc3ccccc3c2=O)c1	-49.5	3.7	35.6*	-0.8
COc1ccccc1/C=C/C(=O)OCCN1CCOCC1	-16.9	.	.	-3.0
CCCCNC(=O)Nc1ccc(Br)cn1	-89.3	-0.3	11.3	-15.0
CCOc1ccc(CNC(=S)N/N=C/c2cccnc2)cc1	8.5	.	.	-1.8

Bioassay records as filed in PubChem.
